Assay results gathered from unrelated publications.
Protocols differ between the studies behind these lines.
Target: Serine/threonine-protein kinase Sgk2 (SGK2, Homo sapiens, UniProt Q9HBY8)
One construct used (Q9HBY8 1-367): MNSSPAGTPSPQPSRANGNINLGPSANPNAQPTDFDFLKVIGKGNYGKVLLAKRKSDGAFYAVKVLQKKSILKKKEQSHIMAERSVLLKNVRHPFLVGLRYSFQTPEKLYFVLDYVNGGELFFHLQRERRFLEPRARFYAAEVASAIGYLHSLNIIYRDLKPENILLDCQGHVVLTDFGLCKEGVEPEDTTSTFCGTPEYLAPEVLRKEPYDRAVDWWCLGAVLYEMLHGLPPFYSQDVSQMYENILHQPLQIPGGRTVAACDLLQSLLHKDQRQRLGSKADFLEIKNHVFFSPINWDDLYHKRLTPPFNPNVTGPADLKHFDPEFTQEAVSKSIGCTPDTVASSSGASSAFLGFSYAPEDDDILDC

SMILES | assay | conditions | endpoint | result
CNC(=O)c1cc(Oc2ccc(NC(=O)Nc3ccc(Cl)c(C(F)(F)F)c3)cc2)ccn1 | enzyme activity, inhibitor | 0.3 µM | inhibition | 3%
CCCS(=O)(=O)Nc1ccc(F)c(C(=O)c2c[nH]c3ncc(-c4ccc(Cl)cc4)cc23)c1F | enzyme activity, inhibitor | 1 µM | inhibition | < 10%
Cc1ccc(C(=O)Nc2ccc(CN3CCN(C)CC3)c(C(F)(F)F)c2)cc1C#Cc1cnc2cccnn12 | enzyme activity, inhibitor | 23.5 nM | remaining activity | 76%
O=C1Nc2ccc(Cl)cc2C1=Cc1cc(Cl)c(O)c(Cl)c1 | cell-free assay | 0.5 µM | remaining signal | 89.2%
CN1CC(Oc2cnc(C#N)cc2-c2ccn3nc(NC(=O)C4CC4)cc3c2)C1 | enzyme activity, inhibitor | 1 µM | inhibition | -2%
CC(C)(O)[C@H]1CC[C@H](Nc2ccc3ncc(-c4cccc(C(F)(F)F)c4)n3n2)CC1 | enzyme activity, inhibitor | 1 µM | remaining activity | 96.1%
O=C1CCc2cc(Nc3cc(OC4CCOCC4)c([N+](=O)[O-])cc3Cl)ccc2N1 | cell-free assay, competition with immobilised ligand | 1 µM | remaining binding | 80%
Cc1ccc(Nc2nccc(N(C)c3ccc4c(C)n(C)nc4c3)n2)cc1S(N)(=O)=O | enzyme activity, inhibitor | 10 µM | inhibition | 10%
CN([C@@H]1CCc2c(CC(=O)O)c3cc(S(C)(=O)=O)ccc3n2C1)S(=O)(=O)c1ccc(F)cc1 | cell-free assay, competition with immobilised ligand | 1 µM | remaining binding | 100%
Cc1cc(NC(=O)c2cccc3cc(-c4cccc5[nH]nc(N)c45)ccc23)ccc1F | enzyme activity, inhibitor | 0.1 µM | activity vs control | 76%
CC(C)(C)c1nc2c(s1)c1nc(N)ncc1c1ccc(NS(=O)(=O)c3c(F)cccc3F)c(F)c12 | enzyme activity, inhibitor, radiometric | 1 µM | remaining activity | 91%
Nc1ncnc2occ(-c3ccc(NC(=O)Nc4cc(C(F)(F)F)ccc4F)cc3)c12 | cell-free assay, inhibitor | 20 µM | remaining signal | 13%
CCN(CC)c1ccc(C2=NNC(=O)CC2C)cc1[N+](=O)[O-] (stereo not shown) | enzyme activity, inhibitor | 10 µM | remaining activity | 104%
CO[C@H]1CC[C@H](CNc2ccc(S(=O)(=O)NC(=O)c3ccc(N4CCN(CC5=C(c6ccc(Cl)cc6)CC(C)(C)CC5)CC4)cc3Oc3cnc4[nH]ccc4c3)cc2[N+](=O)[O-])CC1 | cell-free assay, competition with immobilised ligand | 1 µM | remaining binding | 91%
Cc1sc(C(=O)NC2COC2)cc1-n1cc(NC(=O)Nc2c(F)cccc2Cl)cn1 | enzyme activity, inhibitor | 10 µM | remaining activity | 97.2%
CCC(=N\O)/C(C)=C/c1ccc(F)cc1 | cell-free assay, competition with immobilised ligand | 1 µM | remaining binding | 78%
CCCOc1ccc(OC)c(F)c1C(=O)c1ccc(C(=O)N[C@@H]2CNC[C@H]2NC(=O)c2ccc3[nH]ncc3c2)cc1 | enzyme activity, inhibitor | 10 µM | remaining activity | 1%
Cc1nccc(COC(=O)N2C[C@@H]3[C@@H](CNC(=O)c4ccc5[nH]nnc5c4)[C@@H]3C2)n1 | cell-free assay, competition with immobilised ligand | 1 µM | remaining binding | 100%
COc1cc2ncnc(Nc3ccc(Oc4ccccc4)c(C)c3C)c2cc1OC | enzyme activity, inhibitor | 1 µM | inhibition | 0%
CCN(CC)CCNC(=O)c1c(C)[nH]c(/C=C2\C(=O)Nc3ccc(F)cc32)c1C | enzyme activity, inhibitor | 10 µM | inhibition | 48%
Cn1cnc(Br)c1C1=CN(c2ncnc3[nH]cnc23)CCS1 | enzyme activity, inhibitor, radiometric | 50 nM | inhibition | 20.8%
NS(=O)(=O)c1cc(NC(=O)C2(c3ccccc3Cl)CC2)ccc1Oc1cccc(Cl)c1 | cell-free assay, competition with immobilised ligand | 1 µM | remaining binding | 100%
